Results pooled from the literature.
Each line is one published result; the experiments were not run side by side.
Target: Dual specificity mitogen-activated protein kinase kinase 1 (MAP2K1, Homo sapiens, UniProt Q02750)

Compound | observed | action | method | concentration | measurement | value
Nc1ncc(-c2nc(N3CCOCC3)nc(N3CCOCC3)n2)c(C(F)F)n1 | binding |  | competition with immobilised ligand | 10 µM | remaining binding | 83%
CC(C)(C)c1cc(C=C(C#N)C#N)cc(Br)c1O | enzyme activity | inhibitor |  | 0.5 µM | remaining activity | 90.8%
Cn1cncc1[C@](O)(COc1ccc(C#N)cc1-c1ccc(OC(F)(F)F)cc1)c1ccc(C#N)cc1 | cell-free assay |  | competition with immobilised ligand | 1 µM | remaining binding | 100%
Cc1nn(C)cc1-c1nc2c(N3CCN(Cc4ccc(Cl)cc4)CC3)c(Cl)cnc2[nH]1 | binding |  | competition with immobilised ligand | 1 µM | remaining binding | 100%
O=c1[nH]c2ccccc2n1C1CCN(Cc2ccc(-c3[nH]c4cc5ncnc5cc4nc3-c3ccccc3)cc2)CC1 | cell-free assay |  |  | 0.5 µM | remaining signal | 96.8%
N#CC1(c2ccccn2)CCN(Cc2cc(C(=O)O)c(=O)n3ccccc23)CC1 | cell-free assay |  | competition with immobilised ligand | 1 µM | remaining binding | 95%
COc1ncccc1-c1cnn2ccc(N3CCN(C(=O)OC(C)C)CC3)nc12 | binding |  | competition with immobilised ligand | 1 µM | remaining binding | 100%
Cn1cc(-c2cc(F)cc(N3CCn4c(cc5c4CCCC5)C3=O)c2CO)cc(Nc2ccc(N3CCN(C4COC4)CC3)cn2)c1=O | enzyme activity | inhibitor |  | 0.1 µM | inhibition | 6%
C#Cc1n[nH]c2c(-c3cn([C@@H](C)c4ccccc4)c(=O)[nH]c3=O)cc(F)cc12 | enzyme activity | inhibitor |  | 0.1 µM | inhibition | 6.6%
Cn1cc(-c2cccc(N3CCc4c(sc5c4CC(C)(C)C5)C3=O)c2CO)cc(Nc2ccncn2)c1=O | enzyme activity | inhibitor |  | 1 µM | inhibition | 0%
C#Cc1n[nH]c2c(-c3cn([C@@H](C)c4ccccn4)c(=O)[nH]c3=O)cc(F)cc12 | enzyme activity | inhibitor |  | 0.1 µM | inhibition | 12%
